Experimental data as given in ChEMBL document CHEMBL3091395, “Discovery of Octahydroindenes as PAR1 Antagonists” (ACS Med Chem Lett, 2013).

Experiments:
[1] = target: T1, Proteinase-activated receptor 1 (Homo sapiens, UniProt P25116); assay: Displacement of [3H]haTRAP from PAR1 in human platelet membranes after 60 mins by scintillation counting analysis; type: cell membranes
T1 sequence (P25116 whole entry): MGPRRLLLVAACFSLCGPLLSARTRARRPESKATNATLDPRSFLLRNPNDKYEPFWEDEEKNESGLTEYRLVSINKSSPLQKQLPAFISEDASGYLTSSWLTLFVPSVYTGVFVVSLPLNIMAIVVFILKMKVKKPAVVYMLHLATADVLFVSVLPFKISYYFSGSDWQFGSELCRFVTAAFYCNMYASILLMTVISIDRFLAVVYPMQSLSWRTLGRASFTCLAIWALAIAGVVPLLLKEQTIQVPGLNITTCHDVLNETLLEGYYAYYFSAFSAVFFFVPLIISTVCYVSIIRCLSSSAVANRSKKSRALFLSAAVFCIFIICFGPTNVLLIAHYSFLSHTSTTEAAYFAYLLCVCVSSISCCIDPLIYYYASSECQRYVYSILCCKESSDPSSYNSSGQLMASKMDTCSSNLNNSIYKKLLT
Summary of the method: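 Radioligand binding to PAR1 using a tritiated peptide ligand, phenylalanine-arginine-cyclohexylalanine-homoarginine-[³H]-tyrosine-NH₂, reported as IC50. Each value is the average of three measurements. Racemic mixtures were tested without separation. Vorapaxar, synthesized in-house, was included as the reference standard.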

[2] = Cytotoxicity against human HepG2 cells assessed as ATP contents at 30 uM after 24 hrs relative to control; type: cell-based; details: read-out: Activity
Summary of the method: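 HepG2 cells were exposed to compound at 30 μM. Cellular ATP content was measured 24 h after compound addition and expressed as % of vehicle-treated control.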

[3] = Metabolic stability in rat liver microsomes assessed as time when 50% of compound remains; type: ADME; details: read-out: Time
[4] = Metabolic stability in human liver microsomes assessed as time when 50% of compound remains; type: ADME; details: read-out: Time

SMILES | IC50 [1] [nM] | viability at 24 h, 30 µM [2] [%] | half-life [3] [min] | half-life [4] [min]
OC1C[C@@H]2CCCC[C@@H]2[C@H]1/C=C/c1ccc(-c2cccc(F)c2)cn1 (mixture of isomers) | 220 |  |  | 
Fc1cccc(-c2ccc(/C=C/[C@H]3C(OCc4ccccc4)C[C@@H]4CCCC[C@@H]43)nc2)c1 (mixture of isomers) | 280 |  |  | 
CS(=O)(=O)OC1C[C@@H]2CCCC[C@@H]2[C@H]1/C=C/c1ccc(-c2cccc(F)c2)cn1 (mixture of isomers) | 6.4 | 94 | 6.5 | 3.5
CN(C)C(=S)OC1C[C@@H]2CCCC[C@@H]2[C@H]1/C=C/c1ccc(-c2cccc(F)c2)cn1 (mixture of isomers) | 120 |  |  | 
COC(=O)NC1C[C@@H]2CCCC[C@@H]2[C@H]1/C=C/c1ccc(-c2cccc(F)c2)cn1 (mixture of isomers) | 980 |  |  | 
CC(C)(C)OC(=O)NC1C[C@@H]2CCCC[C@@H]2[C@H]1/C=C/c1ccc(-c2cccc(F)c2)cn1 (mixture of isomers) | 7800 |  |  | 
CC(=O)NC1C[C@@H]2CCCC[C@@H]2[C@H]1/C=C/c1ccc(-c2cccc(F)c2)cn1 (mixture of isomers) | 53 |  |  | 
CN(C1C[C@@H]2CCCC[C@@H]2[C@H]1/C=C/c1ccc(-c2cccc(F)c2)cn1)S(C)(=O)=O (mixture of isomers) | 1.3 | 95 | 2.2 | 2.5
O=C1NCC2(C[C@@H]3CCCC[C@@H]3[C@H]2/C=C/c2ccc(-c3cccc(F)c3)cn2)O1 (mixture of isomers) | 8.6 | 101 | 6.7 | 4.4
COC1(C)C[C@@H]2CCCC[C@@H]2[C@H]1/C=C/c1ccc(-c2cccc(F)c2)cn1 (mixture of isomers) | 43 |  |  | 
COC1C[C@@H]2CCCC[C@@H]2[C@H]1/C=C/c1ccc(-c2cccc(F)c2)cn1 (mixture of isomers) | 67 |  |  | 
CC(=O)OC1C[C@@H]2CCCC[C@@H]2[C@H]1/C=C/c1ccc(-c2cccc(F)c2)cn1 (mixture of isomers) | 67 |  |  | 
O=C(Nc1ccccc1)OC1C[C@@H]2CCCC[C@@H]2[C@H]1/C=C/c1ccc(-c2cccc(F)c2)cn1 (mixture of isomers) | 360 |  |  | 
NC1C[C@@H]2CCCC[C@@H]2[C@H]1/C=C/c1ccc(-c2cccc(F)c2)cn1 (mixture of isomers) | 230 |  |  | 
CCOC(=O)NC1C[C@@H]2CCCC[C@@H]2[C@H]1/C=C/c1ccc(-c2cccc(F)c2)cn1 (mixture of isomers) | 2000 |  |  | 
CS(=O)(=O)NC1C[C@@H]2CCCC[C@@H]2[C@H]1/C=C/c1ccc(-c2cccc(F)c2)cn1 (mixture of isomers) | 50 |  | 105 | 273
O=C(NC1C[C@@H]2CCCC[C@@H]2[C@H]1/C=C/c1ccc(-c2cccc(F)c2)cn1)C1CC1 (mixture of isomers) | 230 |  |  | 
CC(=O)N(C)C1C[C@@H]2CCCC[C@@H]2[C@H]1/C=C/c1ccc(-c2cccc(F)c2)cn1 (mixture of isomers) | 5.4 | 98 | 5.2 | 5.6
CC1(O)C[C@@H]2CCCC[C@@H]2[C@H]1/C=C/c1ccc(-c2cccc(F)c2)cn1 (mixture of isomers) | 33 |  |  | 
CC1(OC(N)=O)C[C@@H]2CCCC[C@@H]2[C@H]1/C=C/c1ccc(-c2cccc(F)c2)cn1 (mixture of isomers) | 2.7 | 99 | 5.8 | 4.3
Fc1cccc(-c2ccc(/C=C/[C@@H]3[C@H]4CCCC[C@@H]4CC34OCCO4)nc2)c1 (racemic) | 470 |  |  | 
Fc1cccc(-c2ccc(/C=C/[C@H]3[C@H]4CCCC[C@H]4CC34OCCO4)nc2)c1 (racemic) | 2100 |  |  | 
O=C1C[C@@H]2CCCC[C@@H]2[C@H]1/C=C/c1ccc(-c2cccc(F)c2)cn1 (racemic) | 1100 |  |  | 
Fc1cccc(-c2ccc(/C=C/[C@@H]3[C@H]4CCCC[C@H]4CC34OCCO4)nc2)c1 (racemic) | 26 | 97 | 3.4 | 4.5
CCOC(=O)N[C@@H]1CC[C@@H]2[C@@H](C1)C[C@H]1C(=O)O[C@H](C)[C@H]1[C@H]2/C=C/c1ccc(-c2cccc(F)c2)cn1 [VORAPAXAR] | 1.1 | 102 | 32.4 | 83.2
